A short description of data set [1]: Cytotoxicity against human Hep2 cells assessed as growth inhibition. The format is functional. The note with it: HEp-2, read-out: ED50 (the source's name). The method in brief: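 Human epidermoid carcinoma No. 2 (H.Ep. No. 2) cells grown in culture with compound. ED50 is the concentration that holds growth of treated cells to 50% of untreated controls.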
For data set [2], the system named is HEp-2. The data set is described as follows: Resistance ratio of ED50 for adenosine kinase deficient 6-(methylthio)purine ribonucleoside-resistant human Hep2 cells to ED50 for wild type human Hep2 cells. The format is functional. The method in brief:
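ED50 is measured as growth inhibition to 50% of untreated controls in an H.Ep. No. 2 subline resistant to 6-(methylthio)purine ribonucleoside that lacks adenosine kinase. It is divided by the ED50 in the sensitive (wild) H.Ep. No. 2 line.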

Data set [3] has as its system HEp-2. The data set is described as follows: Resistance ratio of ED50 for adenine phosphoribosyltransferase/adenosine kinase deficient 2-fluoro adenine/2-fluoro adenosine-resistant human Hep2 cells to ED50 for wild type human Hep2 cells. The format is functional.
Data set [4] relates to HEp-2. As to the kind of experiment: Resistance ratio of ED50 for hypoxanthine-guanine phosphoribosyl transferase/adenosine kinase deficient 6-mercaptopurine/6-(methylthio)purine ribonucleoside-resistant human Hep2 cells to ED50 for wild type human Hep2 cells. The data set is classed as functional.
In data set [5] the test system is L1210. As to the kind of experiment: Antitumor activity against mouse L1210 cells allografted in ip dosed BD2F1 mouse assessed as increase in life span administered 1 to 9 days measured on day 10 to 12 relative to control. The data set is classed as functional.
Data set [6] deals with L1210. The data set is described as follows: Antitumor activity against mouse L1210 cells allografted in BD2F1 mouse assessed as increase in life span at 90 mg/kg, ip administered 1 to 9 days measured on day 10 to 12 relative to control. The data set is classed as functional. The note with it: route intraperitoneal.
Data set [7] in a line: Drug degradation in buffer assessed as formation of 3,6-Dihydro-3-beta-D-ribofuranosyl-7H-1,2,3-triazolo[4,5-d]-pyrimidine-7-thione at pH 7.3 after 6 days by HPLC analysis. The note with it: pH 7.3, 144 h. The format is physicochemical. The method in brief:
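Conversion in pH 7.3 buffer, under conditions meant to mirror the cytotoxicity assay, followed by high-pressure liquid chromatography.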

In data set [8] the test system is L1210. The data set is described as follows: Antitumor activity against mouse L1210 cells allografted in BD2F1 mouse assessed as increase in life span at 40 mg/kg, ip administered 1 to 9 days measured on day 10 to 12 relative to control. The note with it: route intraperitoneal. The data set is classed as functional.
The subject of data set [9] is L1210. The data set is described as follows: Antitumor activity against mouse L1210 cells allografted in BD2F1 mouse assessed as increase in life span at 60 mg/kg, ip administered 1 to 9 days measured on day 10 to 12 relative to control. The format is functional. The note with it: route intraperitoneal.
In data set [10] the test system is HEp-2. As to the kind of experiment: Cytotoxicity against human Hep2 cells assessed as growth inhibition at 50 uM. The format is functional, cell-based.

Here are results for 15 molecules from ChEMBL document CHEMBL3244305, “Analogues of 8-azainosine” (J Med Chem, 1977).

Calls of active or inactive are those of the source. No cut-off for these calls is given here.

Take `CSc1ncnc2c1nnn2[C@@H]1O[C@H](COC(C)=O)[C@@H](OC(C)=O)[C@H]1OC(C)=O`: in data set [1], the EC50 is 500 nM.

As for `CCOc1ncnc2c1nnn2[C@@H]1O[C@H](CO)[C@@H](O)[C@H]1O`, in data set [1], the EC50 worked out at 100 nM. In the data set with HEp-2 [2], the “Ratio ED50” value turned out to be 20.

Take `Nc1ncnc2c1nnn2[C@@H]1O[C@H](CO)[C@@H](O)[C@H]1O`: in data set [1], the EC50 is 800 nM. Moreover, the results for the “Ratio ED50” value in the data set on HEp-2 [3], in the data set on HEp-2 [4] and in the data set with HEp-2 [2] were 2, 60 and 2, respectively. Further, the ILS with L1210 [5] stood at 39%.

In the case of `CSc1ncnc2c1nnn2[C@@H]1O[C@H](CO)[C@@H](O)[C@H]1O`, the EC50 in data set [1] stood at 20 nM. Besides, the “Ratio ED50” value in the data set with HEp-2 [3] was 3000; in the data set with HEp-2 [2] it was 2000. Further, the ILS with L1210 [5] was 23%.

As to `CC(C)=CCNc1ncnc2c1nnn2[C@@H]1O[C@H](CO)[C@@H](O)[C@H]1O`, the EC50 in data set [1] is below 3000 nM.

In the case of `COc1ncnc2c1nnn2[C@@H]1O[C@H](CO)[C@@H](O)[C@H]1O`, in [1], the EC50 was 300 nM. In addition, the “Ratio ED50” value in the data set on HEp-2 [3] and with HEp-2 [2] was 6 each time. Further, the ILS in the data set with L1210 [5] is 29%.

For the molecule `CSc1ncnc2nn([C@@H]3O[C@H](COC(C)=O)[C@@H](OC(C)=O)[C@H]3OC(C)=O)nc12`, the EC50 in data set [1] was determined as 7000 nM.

Take `CSc1ncnc2nn([C@@H]3O[C@H](CO)[C@@H](O)[C@H]3O)nc12`: in data set [1], the EC50 turned out to be 6000 nM.

For the molecule `CSc1ncnc2[nH]nnc12`, the EC50 in data set [1] is above 300000 nM.

In the case of `OC[C@H]1O[C@@H](Nc2ncnc3snnc23)[C@H](O)[C@@H]1O`, the EC50 in data set [1] stood at 100 nM. The ILS at 90 mg/kg in the data set with L1210 [6] turned out to be 36%. In addition, in data set [7], the Stability entry is on record as “Stable”. Moreover, the ILS at 40 mg/kg in the data set on L1210 [8] turned out to be 25%. Further, the ILS at 60 mg/kg in the data set on L1210 [9] came out at 28%.

With `Nc1ncnc2nn([C@@H]3O[C@H](CO)[C@@H](O)[C@H]3O)nc12`, the EC50 in [1] was above 70000 nM.

As for `CCCCNc1ncnc2c1nnn2[C@@H]1O[C@H](CO)[C@@H](O)[C@H]1O`, the EC50 in data set [1] was determined as 300 nM.

For `CCSc1ncnc2c1nnn2[C@@H]1O[C@H](CO)[C@@H](O)[C@H]1O`, in [1], the EC50 worked out at 100 nM. Further, the “Ratio ED50” value with HEp-2 [3] was found to be 300.

Consider `OC[C@H]1O[C@@H](n2nnc3c(S)ncnc32)[C@H](O)[C@@H]1O`, for which, in data set [1], the EC50 is 1000 nM. Moreover, the “Ratio ED50” value in the data set with HEp-2 [3] was found to be 40; in the data set on HEp-2 [2], 90.

As for `Nc1ncnc2snnc12`, in the data set with HEp-2 [10], the “growth inhibition (GI)” value was “inactive”.

The term ILS denotes the gain in survival time of treated over control animals, in per cent.
